UCH37 inh = inhibitors of human deubiquitinating enzyme UCH37; Q9Y5K5; purified proteasome/UCH37, Ub-AMC cleavage fluorescence; inhibition, % (test concentration not listed); 330,000 compounds, 0.33% hits;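 active = mean inhibition over replicate wells above about 20%, limit read from the data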;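 also: 0% = compound-free wells with enzyme and 100% = wells lacking proteasome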
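Assay system: Proteasome-bound UCH37. Buffer or medium: pH 7.4 Tris-HCl (50 mM) with ovalbumin, ATP-MgCl2, DTT. Incubation: 30 min preincubation with enzyme, 25 min cleavage at room temperature. Measured by: fluorescence, ex 355 nm, em 460 nm. Read-out basis: percent inhibition. Control set: wells without proteasome as full block, compound-free enzyme plus substrate as uninhibited.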
MEKK3 PB1 HTS = raises or lowers MEK5 binding to the human MEKK3 PB1 domain | Q99759 | bead-based flow cytometry, Alexa488-MEK5 binding to MEKK3; actives lie on both sides; 0 = blocked by unlabeled MEK5, 100 = vehicle | binding response (% of control), % at 10 µM | 290,000 compounds, 1.4% hits;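 active = binding response more than 3 SD above or below the average of its plate-row segment, actives on both sides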;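 also: Alexa488 bead fluorescence after subtracting the streptavidin-only scavenger bead signal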
T cell HTS = modulates CD8 T cell binding to vesicles. AID 2052. 330,000 compounds, 0.068% hits. response (vesicle binding), % at 7 µM. 2C CD8+ T cell-vesicle binding, flow cytometry; hits give low values;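 active = response, share of CD8 T cells binding vesicles, and their 90th percentile fluorescence all below set limits, cut at about 80% in these data, passing the limit was not always enough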;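 also: values below 100% mean blocked vesicle binding to the CD8+ T cells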
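Material: 2C TCR transgenic mouse naive CD8+ T cells, MACS-purified. Also added: QL9-charged Drosophila Ld/ICAM-1/B7-1 vesicles. Timing: binding 1.5 h at 37 °C. Measured by: high-throughput flow cytometry with anti-B7-1 and anti-CD8 staining. Read-out: percent CD8+ FL2 mean versus row control. Controls: Unloaded micro-vesicles (low), QL9 vesicles with 0.7% DMSO (high).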
MEKK2 mut-MEK5 = signal of MEK5 binding to mutant human MEKK2 PB1 domain. bead flow cytometry, Alexa488-MEK5 binding to MEKK2 mutant. percent response, % at 10 µM. 290,000 compounds, 0.35% hits; in the data active = percent response above about 24%, passing the limit was not always enough
Rce1 inhib = yeast Ras-converting enzyme inhibition; yeast membranes, quenched prenylated peptide cleavage fluorescence; 290,000 compounds, 0.27% hits; calls only;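 active = fall in fluorescence gain of 50% or more versus controls, with final raw signal at or below 3038400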;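 also: plate controls were neutral control wells for no effect and wells lacking membranes for full effect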
Target sequence (Q03530 whole entry, looked up): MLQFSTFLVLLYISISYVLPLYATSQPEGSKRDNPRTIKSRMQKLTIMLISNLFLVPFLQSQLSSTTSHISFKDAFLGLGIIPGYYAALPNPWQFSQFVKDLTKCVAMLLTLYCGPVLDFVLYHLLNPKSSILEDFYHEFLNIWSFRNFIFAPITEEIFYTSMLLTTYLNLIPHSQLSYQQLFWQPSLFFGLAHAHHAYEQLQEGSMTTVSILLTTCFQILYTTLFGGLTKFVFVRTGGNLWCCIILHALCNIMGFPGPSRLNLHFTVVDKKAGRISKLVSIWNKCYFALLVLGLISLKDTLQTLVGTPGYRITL
MEKK2 WT-MEK5 = raises or lowers MEK5 binding to wildtype human MEKK2 PB1 domain | Q9Y2U5 | bead flow cytometry, Alexa488-MEK5 binding to MEKK2 WT; actives lie on both sides | binding response (% of control), % at 10 µM | 290,000 compounds, 1.1% hits; in the data active = binding response below about 67% or above about 130%
MEKK2wt confirm = raises or lowers MEK5 binding to wildtype human MEKK2, retest. 5,900 compounds, 2.4% hits. shares compounds with MEKK3 PB1 HTS. bead flow cytometry, Alexa488-MEK5 binding to MEKK2 WT; actives lie on both sides. binding response (% of control), % at 10 µM; in the data active = binding response below about 16% or above about 210%; inactive = in between
MEKK2mut confirm = signal of MEK5 binding to mutant human MEKK2, retest; shares compounds with MEKK3 PB1 HTS; bead flow cytometry, Alexa488-MEK5 binding to MEKK2 mutant; percent response, % at 10 µM; 5,900 compounds, 2% hits; AID 1893; in the data active = percent response mostly above about 71%, no sharp cut-off; inactive = mostly below about 38%;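 also: higher means compound restores mutant binding toward wildtype level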
MEKK3-MEK5 inh = confirmation of inhibitors of MEK5 binding to human MEKK3. shares compounds with MEKK3 PB1 HTS. bead flow cytometry, Alexa488-MEK5 binding to MEKK3; hits give low values. binding response (% of control), % at 10 µM. 5,900 compounds, 1.8% hits. AID 1894;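 active = binding response below 72% of control, or above a set upper limit, though filed actives all read lower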;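 also: 100% = DMSO only wells and 0% = binding blocked by excess unlabeled MEK5; lower values mean stronger disruption of MEK5 binding to MEKK3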
An asterisk follows results filed as active; i = inactive; · = no result shown; [ ] = another dose, or the depositor's remark. The list is not random: actives were taken first. Their share in the collection is about 2.5%.

SMILES | UCH37 inh | MEKK3 PB1 HTS | T cell HTS | MEKK2 mut-MEK5 | Rce1 inhib | MEKK2 WT-MEK5 | MEKK2wt confirm | MEKK2mut confirm | MEKK3-MEK5 inh
Cc1noc(C)c1C(=O)OCC(=O)NC(=O)NC12CC3CC(CC(C3)C1)C2 | 4 | 99 | 609 | 0 | · | 97 | · | · | ·
O=C(Cc1ccc(-n2c(=O)[nH]c3ccsc3c2=O)cc1)NCc1cccnc1 | 4 | 139* | 252 | 1 | i | 109 | 103 | 0 | 101
Cc1ccc(S(=O)(=O)NCc2ccc(C(=O)NCCCN3CCC(Cc4ccccc4)CC3)cc2)cc1 | 3 | 106 | 357 | 40 | i | 161* | 173 | 29 | 105
COC(=O)C1(CCSC)NC(c2ccco2)C2C(=O)N(C)C(=O)C21 (stereo not drawn) | 1 | 2.0*[inhibitor] | 490 | -16 | i | 1.0*[inhibitor] | 107 | 1 | 106
O=c1cc(-c2ccc(F)cc2)oc2ccccc12 | -5 | 2.0*[inhibitor] | 467 | 2 | i | 2.0*[inhibitor] | 99 | 6 | 104
CCN(CC)CCn1c(=O)n(-c2ccc(Cl)cc2)c(=O)c2c3c(sc21)CN(C)CC3 | 0 | 96 | 229 | 4 | i | 106 | · | · | ·
CSc1nc2ccccc2n1CC(=O)Nc1c(C)cccc1C | 4 | 49*[inhibitor] | 153 | 6 | i | 71 | 100 | -4 | 97
O=C(NN=C1CC(c2ccccc2)Oc2ccccc21)c1cccnc1 (stereo not drawn) | -81 | · | · | · | · | · | · | · | ·
CCn1c(-c2cc(-c3ccccc3OC)nc3ccccc23)n[nH]c1=S | -15 | 134* | 598 | 1 | i | 110 | 102 | 9 | 106
Cc1cc(Cl)ccc1NC(=O)CCC(=O)O | 1 | 135* | 320 | 1 | i | 108 | 103 | 3 | 99
COc1ccc(/C=C(/NC(=O)c2ccccc2)C(=O)NN=Cc2cccs2)cc1OC | 12 | · | · | · | · | · | · | · | ·
CCOC(=O)NN=Cc1c[nH]c2ccccc12 | -1 | · | · | · | · | · | · | · | ·
O=C(/C(=C(\[O-])c1ccccc1)[n+]1ccc2ccccc2c1)c1ccccc1 | 3 | 128* | 452 | 4 | i | 102 | 102 | 1 | 104
NS(=O)(=O)c1ccc(NNC(=O)c2ccccc2)cc1 | -3 | 101 | 284 | 0 | i | 98 | · | · | ·
CCOc1cc(C=NNC(N)=O)ccc1OCC(=O)Nc1ccc(C)c(C)c1 | 2 | · | · | · | · | · | · | · | ·
Cc1ccc(C(=O)NCCN2C3=NC[C@@H](Cc4ccccc4)N3C[C@H]2Cc2ccc(O)cc2)cc1Br | 5 | 107 | · | 52* | i | 185* | 200 | 56 | 113
COc1ccc(N2CC(C(=O)NN=Cc3cccs3)CC2=O)cc1 (stereo not drawn) | 0 | · | · | · | · | · | · | · | ·
CCOC(=O)c1ccc(-n2c(C)nc3c(cnn3-c3ccccc3Cl)c2=O)cc1 | -1 | 124* | 189 | 5 | i | 117 | 96 | -7 | 103
COC(=O)c1ccc2[nH]c(CO)c(-c3ccccc3)c2c1 | 2 | 102 | 471 | 0 | i | 98 | · | · | ·
O=C(O)c1ccc(COc2ccc(C=NNC(=O)c3cccs3)cc2)cc1 | 5 | · | · | · | · | · | · | · | ·
COCCNC(=O)Cn1cc(C=NNC(=O)c2ccc(Oc3ccc(O)cc3)cc2)c2ccccc21 | -20 | · | · | · | · | · | · | · | ·
C#CCOCCOCCOCCNc1nc(N2CCN(C(=O)[C@H](Cc3cc4ccccc4[nH]3)n3cc([C@@H](N)C(C)CC)nn3)CC2)nc(N2CCN(C(=O)[C@H](Cc3cc4ccccc4[nH]3)n3cc([C@@H](N)Cc4ccc(O)cc4)nn3)CC2)n1 (stereo partly drawn) | · | 111 | 638 | 162* | i | 313* | 266* | 104* | 110
CC1CCN(C(=O)COC(=O)CCc2c[nH]c3ccccc23)CC1 | 4 | 50*[inhibitor] | 390 | -14 | i | 65 | 106 | 5 | 106

Bioassay records from PubChem BioAssay.
